Values after ≈ are worked out from the molar mass of the structure shown.
Assays:
Assay type in all cases: functional
[1] = molecular target: Beta lactamase TEM-1 (Klebsiella pneumoniae) (UniProt Q7B899); experiment: Beta-lactamase inhibitory activity from Klebsiella pneumoniae A20634(TEM) and minimum protective concentration was reported
[2] = molecular target: Metallo-beta-lactamase type 2 (Bacteroides fragilis) (UniProt P25910); experiment: Beta-lactamase inhibitory activity from […] A-22,695 and minimum protective concentration was reported
Metallo-beta-lactamase type 2 (Bacteroides fragilis), sequence (P25910 whole entry): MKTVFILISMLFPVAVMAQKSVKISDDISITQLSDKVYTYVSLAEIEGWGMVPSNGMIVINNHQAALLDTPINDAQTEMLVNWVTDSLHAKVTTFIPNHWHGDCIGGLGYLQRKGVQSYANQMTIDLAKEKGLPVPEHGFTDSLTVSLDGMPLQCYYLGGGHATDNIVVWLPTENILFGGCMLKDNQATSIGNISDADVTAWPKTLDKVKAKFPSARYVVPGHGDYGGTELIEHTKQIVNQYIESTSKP

[3] = molecular target: Beta-lactamase (Staphylococcus aureus) (UniProt P00807); experiment: Beta-lactamase inhibitory activity from Staphylococcus aureus A9606 and minimum protective concentration was reported
Beta-lactamase (Staphylococcus aureus), sequence (P00807 whole entry): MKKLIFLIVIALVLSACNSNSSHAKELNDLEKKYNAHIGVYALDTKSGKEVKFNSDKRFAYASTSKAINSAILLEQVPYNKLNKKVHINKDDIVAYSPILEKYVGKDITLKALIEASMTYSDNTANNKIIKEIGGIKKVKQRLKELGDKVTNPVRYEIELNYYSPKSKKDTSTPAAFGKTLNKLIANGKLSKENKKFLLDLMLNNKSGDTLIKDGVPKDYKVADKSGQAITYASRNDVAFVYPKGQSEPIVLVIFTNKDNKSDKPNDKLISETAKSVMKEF

Escherichia coli [4] = experiment: Minimum inhibitory activity against Escherichia coli A21223
Method in brief: (§1)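 MICs by agar dilution: organisms were inoculated onto drug-containing agar plates with a multipoint replicating device.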

Escherichia coli [5] = experiment: Minimum inhibitory activity against Escherichia coli A9675; method in brief: as §1
Staphylococcus aureus [6] = experiment: Minimum inhibitory activity against Staphylococcus aureus A15091; method in brief: as §1
Staphylococcus aureus [7] = experiment: Minimum inhibitory activity against Staphylococcus aureus A20309; method in brief: as §1
Staphylococcus aureus [8] = experiment: Minimum inhibitory activity against Staphylococcus aureus A9606; method in brief: as §1
Mus musculus [9] = species: Mus musculus; experiment: Beta-lactamase inhibitory activity against Escherichia coli A21223 using oral mouse protection test in mice; settings: read-out: PD50
Method in brief: (§2)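 Challenge organisms suspended in mucin (2 or 4%) and injected ip into 18-24 g Swiss-Webster (ICR strain) mice. Oral treatment given at 0 and 2 h postchallenge. Observation ran 5 days, and PD50 was calculated by the Spearman-Karber method.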

Mus musculus [10] = species: Mus musculus; experiment: Beta-lactamase inhibitory activity against Staphylococcus aureus A15091 using oral mouse protection test in mice; settings: read-out: PD50; method in brief: as §2
Mus musculus [11] = species: Mus musculus; experiment: Beta-lactamase inhibitory activity against Staphylococcus aureus A20379 using oral mouse protection test in mice; settings: read-out: PD50; method in brief: as §2
Mus musculus [12] = species: Mus musculus; experiment: Beta-lactamase inhibitory activity against Staphylococcus aureus A9606 using oral mouse protection test in mice; settings: for ED50: Mus musculus, po, read-out: PD50; method in brief: as §2

Beta lactamase TEM-1 (Klebsiella pneumoniae), sequence (Q7B899 as listed by the source): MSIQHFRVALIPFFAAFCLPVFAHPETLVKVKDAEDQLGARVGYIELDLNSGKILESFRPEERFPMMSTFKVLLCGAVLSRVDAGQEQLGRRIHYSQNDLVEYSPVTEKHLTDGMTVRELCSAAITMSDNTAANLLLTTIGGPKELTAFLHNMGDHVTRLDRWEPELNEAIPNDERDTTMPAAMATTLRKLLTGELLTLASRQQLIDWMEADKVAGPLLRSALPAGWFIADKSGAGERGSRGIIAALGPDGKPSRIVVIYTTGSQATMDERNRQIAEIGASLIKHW

SMILES	MPC [1] [µg/mL]	MPC [2] [µg/mL]	MPC [3] [µg/mL]	MIC (Escherichia coli [4]) [µg/mL]	MIC (Escherichia coli [5]) [µg/mL]	MIC (Staphylococcus aureus [6]) [µg/mL]	MIC (Staphylococcus aureus [7]) [µg/mL]	MIC (Staphylococcus aureus [8]) [µg/mL]	ED50 (Mus musculus [9]) [mg/kg]	ED50 (Mus musculus [10]) [mg/kg]	ED50 (Mus musculus [11]) [mg/kg]	PD50 (Mus musculus [12]) [mg/kg]	ED50 (Mus musculus [12]) [mg/kg]
O=C(O)[C@H]1/C(=C/CO)O[C@@H]2CC(=O)N21 [CLAVULANIC ACID]	0.1	6.3	0.4	32 (≈ 161 µM)	32 (≈ 161 µM)	32 (≈ 161 µM)	32 (≈ 161 µM)	32 (≈ 161 µM)	–	–	–	–	–
CC1(C)[C@H](C(=O)O)N2C(=O)C[C@H]2S1(=O)=O [SULBACTAM]	1.6	12.5	12.5	> 125	125 (≈ 536 µM)	> 125	> 125	> 125	> 200	> 200	> 200	> 200	–
CC1(C)S[C@@H]2[C@H](NC(=O)[C@H](N)c3ccc(O)cc3)C(=O)N2[C@H]1C(=O)O.O=C(O)[C@H]1/C(=C/CO)O[C@@H]2CC(=O)N21	–	–	–	8	2	2	2	2	–	–	–	–	–
CC1(C)C(C(=O)O)N2C(=O)C(Cl)C2S1(=O)=O (stereo not drawn)	25	–	> 100	–	–	–	–	–	–	–	–	–	–
CC1(C)S[C@@H]2[C@H](NC(=O)[C@H](N)c3ccc(O)cc3)C(=O)N2[C@H]1C(=O)O.C[C@]1(CCl)[C@H](C(=O)[O-])N2C(=O)C[C@H]2S1(=O)=O.[K+] [AMOXACILLIN +BL-P2013]	–	–	–	2	2	1	2	1	16	72	34	–	24
C[C@]1(CCl)[C@H](C(=O)[O-])N2C(=O)C[C@H]2S1(=O)=O.[K+] [BL-P2013]	3.1	12.5	3.1	> 125	> 125	125	125	125	> 200	> 200	> 200	–	> 200
CC1(C)S[C@@H]2[C@H](NC(=O)[C@H](N)c3ccc(O)cc3)C(=O)N2[C@H]1C(=O)O.CC1(C)[C@H](C(=O)O)N2C(=O)C[C@H]2S1(=O)=O	–	–	–	4	4	2	4	2	46	160	21	–	15
CC1(C)S[C@@H]2[C@H](NC(=O)[C@H](N)c3ccc(O)cc3)C(=O)N2[C@H]1C(=O)O [AMOXICILLIN]	–	–	–	125 (≈ 342 µM)	63 (≈ 172 µM)	> 125	125 (≈ 342 µM)	> 125	> 200	> 800	> 200	–	> 800
COc1cccc(OC)c1C(=O)N[C@@H]1C(=O)N2[C@@H](C(=O)O)C(C)(C)S(=O)(=O)[C@H]12	125	–	> 100	–	–	–	–	–	–	–	–	–	–
